From ChEMBL document CHEMBL5247578, “Effective synthesis of benzimidazoles-imidazo[1,2-a]pyrazine conjugates: A comparative study of mono-and bis-benzimidazoles for antitumor activity” (Eur J Med Chem, 2019)

What was measured:
[1] = system: PC-3; assay: Growth inhibition against human PC-3 cells incubated for 48 hrs by sulforhodamine B assay; type: functional
[2] = system: SK-MEL-2; assay: Growth inhibition against human SK-MEL-2 cells incubated for 48 hrs by sulforhodamine B assay; type: functional
[3] = system: SF-295; assay: Antiproliferative activity against human SF-295 cells assessed as cell growth at 0.00000001 M incubated for 48 hrs by SRB assay relative to control; type: functional; settings: dose 10 nM, read-out: Activity
[4] = system: SK-MEL-28; assay: Antiproliferative activity against human SK-MEL-28 cells assessed as cell growth inhibition by measuring lethal concentration incubated for 48 hrs by sulforhodamine B assay; type: functional; settings: read-out: LC50 (the source's name)
[5] = system: SF-268; assay: Antiproliferative activity against human SF-268 cells assessed as cell growth at 0.00000001 M incubated for 48 hrs by SRB assay relative to control; type: functional; settings: dose 10 nM, read-out: Activity
[6] = system: NCI-H522; assay: Antiproliferative activity against human NCI-H522 cells assessed as cell growth at 0.000001 M incubated for 48 hrs by SRB assay relative to control; type: functional; settings: read-out: Activity
[7] = system: HOP-62; assay: Antiproliferative activity against human HOP-62 cells assessed as cell growth at 0.00001 M incubated for 48 hrs by SRB assay relative to control; type: functional; settings: read-out: Activity
How it was run: (§1)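 NCI-60 five-dose screen (10^-4 to 10^-8 M). Cells grown in RPMI 1640 with 5% FBS and 2 mM L-glutamine, plated at 5,000-40,000 cells/well and preincubated 24 h. Drug given from DMSO stock, then 48 h at 37 °C, 5% CO2. For adherent lines, cells fixed with cold TCA, SRB-stained and read at 515 nm. Percent growth taken against time-zero and untreated control.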

[8] = system: HOP-92; assay: Antiproliferative activity against human HOP-92 cells assessed as cell growth at 0.0001 M incubated for 48 hrs by SRB assay relative to control; type: functional; settings: read-out: Activity; how it was run: as §1
[9] = system: MCF7; assay: Growth inhibition against human MCF7 cells assessed as total growth inhibitory concentration incubated for 48 hrs by sulforhodamine B assay; type: functional
[10] = system: T47D; assay: Antiproliferative activity against human T47D cells assessed as cell growth at 0.00000001 M incubated for 48 hrs by SRB assay relative to control; type: functional; settings: dose 10 nM, read-out: Activity
[11] = system: SF-268; assay: Growth inhibition against human SF-268 cells assessed as total growth inhibitory concentration incubated for 48 hrs by sulforhodamine B assay; type: functional
[12] = system: SK-OV-3; assay: Antiproliferative activity against human SK-OV-3 cells assessed as cell growth at 0.00001 M incubated for 48 hrs by SRB assay relative to control; type: functional; settings: read-out: Activity
[13] = system: CAKI-1; assay: Growth inhibition against human CAKI-1 cells incubated for 48 hrs by sulforhodamine B assay; type: functional
[14] = system: Malme-3M; assay: Antiproliferative activity against human Malme-3M cells assessed as cell growth at 0.00000001 M incubated for 48 hrs by SRB assay relative to control; type: functional; settings: dose 10 nM, read-out: Activity
[15] = system: CCRF-CEM; assay: Antiproliferative activity against human CCRF-CEM cells assessed as cell growth at 0.0001 M incubated for 48 hrs by SRB assay relative to control; type: functional; settings: read-out: Activity
How it was run: (§2)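 NCI-60 five-dose screen over 10^-4–10^-8 M (10-fold dilutions). Cells grown in RPMI 1640 with 5% FBS and 2 mM L-glutamine, seeded at 5,000–40,000 cells/well and preincubated 24 h. Drug from DMSO stock, 48 h at 37 °C, 5% CO2. Adherent cells TCA-fixed and stained with 0.4% SRB; A515 read. Percent growth = (Ti−Tz)/(C−Tz)×100, or (Ti−Tz)/Tz×100 when Ti<Tz.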

[16] = system: T47D; assay: Antiproliferative activity against human T47D cells assessed as cell growth at 0.000001 M incubated for 48 hrs by SRB assay relative to control; type: functional; settings: read-out: Activity
[17] = system: OVCAR-8; assay: Antiproliferative activity against human OVCAR-8 cells assessed as cell growth at 0.0000001 M incubated for 48 hrs by SRB assay relative to control; type: functional; settings: dose 100 nM, read-out: Activity
[18] = system: M14; assay: Antiproliferative activity against human M14 cells assessed as cell growth at 0.00000001 M incubated for 48 hrs by SRB assay relative to control; type: functional; settings: dose 10 nM, read-out: Activity
[19] = system: TK-10; assay: Antiproliferative activity against human TK-10 cells assessed as cell growth inhibition by measuring lethal concentration incubated for 48 hrs by sulforhodamine B assay; type: functional; settings: read-out: LC50 (the source's name)
How it was run: (§3)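 NCI-60 five-dose screen (10^-4 to 10^-8 M, 10-fold dilutions; DMSO stocks). Cells in RPMI 1640 with 5% FBS and 2 mM L-glutamine, preincubated 24 h, then exposed 48 h at 37 °C, 5% CO2. Fixed with cold TCA, stained with 0.4% SRB, absorbance read at 515 nm. Time-zero plates used as reference. LC50 taken from [(Ti-Tz)/Tz]×100 […].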

[20] = system: A549; assay: Growth inhibition against human A549 cells incubated for 48 hrs by sulforhodamine B assay; type: functional
[21] = system: SW-620; assay: Antiproliferative activity against human SW620 cells assessed as cell growth inhibition by measuring lethal concentration incubated for 48 hrs by sulforhodamine B assay; type: functional; settings: read-out: LC50 (the source's name); how it was run: as §3
[22] = system: HOP-62; assay: Growth inhibition against human HOP-62 cells incubated for 48 hrs by sulforhodamine B assay; type: functional
[23] = system: COLO 205; assay: Growth inhibition against human COLO 205 cells assessed as total growth inhibitory concentration incubated for 48 hrs by sulforhodamine B assay; type: functional
[24] = system: M14; assay: Growth inhibition against human M14 cells incubated for 48 hrs by sulforhodamine B assay; type: functional
[25] = system: OVCAR-3; assay: Growth inhibition against human OVCAR-3 cells incubated for 48 hrs by sulforhodamine B assay; type: functional
[26] = system: MOLT-4; assay: Growth inhibition against human MOLT-4 cells incubated for 48 hrs by sulforhodamine B assay; type: functional
[27] = system: SR; assay: Antiproliferative activity against human SR cells assessed as cell growth at 0.00001 M incubated for 48 hrs by SRB assay relative to control; type: functional; settings: read-out: Activity
[28] = system: COLO 205; assay: Antiproliferative activity against human COLO 205 cells assessed as cell growth at 0.0001 M incubated for 48 hrs by SRB assay relative to control; type: functional; settings: read-out: Activity; how it was run: as §2
[29] = target: Albumin (Bos taurus, UniProt P02769); assay: Binding affinity to bovine serum albumin assessed as quenching constant by fluorescence spectroscopic method; settings: cattle
Albumin, sequence (P02769 whole entry): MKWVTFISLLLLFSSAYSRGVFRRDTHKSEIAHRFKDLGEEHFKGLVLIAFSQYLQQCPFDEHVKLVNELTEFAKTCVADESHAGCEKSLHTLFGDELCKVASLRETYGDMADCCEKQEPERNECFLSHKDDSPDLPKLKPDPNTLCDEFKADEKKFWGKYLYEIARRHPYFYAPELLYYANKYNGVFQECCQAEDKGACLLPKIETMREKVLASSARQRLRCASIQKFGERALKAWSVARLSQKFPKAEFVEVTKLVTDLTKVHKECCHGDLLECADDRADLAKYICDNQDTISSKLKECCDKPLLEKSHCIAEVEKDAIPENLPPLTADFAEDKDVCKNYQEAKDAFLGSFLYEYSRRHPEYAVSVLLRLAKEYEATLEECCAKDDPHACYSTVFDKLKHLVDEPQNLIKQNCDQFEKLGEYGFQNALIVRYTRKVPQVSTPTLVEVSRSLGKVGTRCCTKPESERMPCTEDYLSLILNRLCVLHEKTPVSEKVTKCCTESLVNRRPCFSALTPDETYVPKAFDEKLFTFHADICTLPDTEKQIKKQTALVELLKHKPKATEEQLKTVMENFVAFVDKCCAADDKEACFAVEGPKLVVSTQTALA

[30] = system: HOP-92; assay: Growth inhibition against human HOP-92 cells incubated for 48 hrs by sulforhodamine B assay; type: functional
[31] = system: HCT-116; assay: Antiproliferative activity against human HCT-116 cells assessed as cell growth at 0.000001 M incubated for 48 hrs by SRB assay relative to control; type: functional; settings: read-out: Activity; how it was run: as §1
[32] = system: RPMI-8226; assay: Antiproliferative activity against human RPMI-8226 cells assessed as cell growth at 0.00001 M incubated for 48 hrs by SRB assay relative to control; type: functional; settings: read-out: Activity
[33] = system: CAKI-1; assay: Antiproliferative activity against human CAKI-1 cells assessed as cell growth at 0.000001 M incubated for 48 hrs by SRB assay relative to control; type: functional; settings: read-out: Activity; how it was run: as §2
[34] = system: HOP-62; assay: Antiproliferative activity against human HOP-62 cells assessed as cell growth at 0.00000001 M incubated for 48 hrs by SRB assay relative to control; type: functional; settings: dose 10 nM, read-out: Activity; how it was run: as §1
[35] = system: A549; assay: Antiproliferative activity against human A549 cells assessed as cell growth at 0.0000001 M incubated for 48 hrs by SRB assay relative to control; type: functional; settings: dose 100 nM, read-out: Activity; how it was run: as §2

## COc1ccc(-c2cn3ccnc3c(-c3ccc4ncn(C5CCCCC5)c4c3)n2)cc1
[1]
  GI50: 621 nM
[2]
  GI50: 944 nM
[3]
  growth at 0.01 µM: 87%
[4]
  CC50: > 100000 nM
[5]
  growth at 0.01 µM: 96%
[6]
  growth at 1 µM: 28%
[7]
  growth at 10 µM: -1%
[8]
  growth at 100 µM: 9%
[9]
  TGI: > 100000 nM
[10]
  growth at 0.01 µM: 85%
[11]
  TGI: > 100000 nM
[12]
  growth at 10 µM: -5%
[13]
  GI50: 757 nM
[14]
  growth at 0.01 µM: 100%
[15]
  growth at 100 µM: 22%
[16]
  growth at 1 µM: 45%
[17]
  growth at 0.1 µM: 106%
[18]
  growth at 0.01 µM: 99%
[19]
  CC50: > 100000 nM
[20]
  GI50: 1830 nM
[21]
  CC50: > 100000 nM
[22]
  GI50: 1090 nM
[23]
  TGI: 14400 nM
[24]
  GI50: 612 nM
[25]
  GI50: 411 nM
[26]
  GI50: 2660 nM
[27]
  growth at 10 µM: 9%
[28]
  growth at 100 µM: -5%
[29]
  Kq: 1.16 10^13/M/sec
[30]
  GI50: 1180 nM
[31]
  growth at 1 µM: 23%
[32]
  growth at 10 µM: 10%
[33]
  growth at 1 µM: 44%
[34]
  growth at 0.01 µM: 92%
[35]
  growth at 0.1 µM: 103%

## c1ccc(Cn2cnc3ccc(-c4nc(-c5ccc6c(c5)ncn6C5CCCCC5)cn5ccnc45)cc32)cc1
[1]
  GI50: 1970 nM
[2]
  GI50: 2020 nM
[3]
  growth at 0.01 µM: 91%
[4]
  CC50: > 100000 nM
[5]
  growth at 0.01 µM: 96%
[6]
  growth at 1 µM: 88%
[7]
  growth at 10 µM: -15%
[8]
  growth at 100 µM: -80%
[9]
  TGI: > 100000 nM
[10]
  growth at 0.01 µM: 86%
[11]
  TGI: > 100000 nM
[12]
  growth at 10 µM: -24%
[13]
  GI50: 2450 nM
[14]
  growth at 0.01 µM: 92%
[15]
  growth at 100 µM: 9%
[16]
  growth at 1 µM: 61%
[17]
  growth at 0.1 µM: 114%
[18]
  growth at 0.01 µM: 87%
[19]
  CC50: > 100000 nM
[20]
  GI50: 2330 nM
[21]
  CC50: > 100000 nM
[22]
  GI50: 2130 nM
[23]
  TGI: 3990 nM
[24]
  GI50: 1450 nM
[25]
  GI50: 2270 nM
[26]
  GI50: 1670 nM
[27]
  growth at 10 µM: 5%
[28]
  growth at 100 µM: -39%
[29]
  Kq: 1.14 10^13/M/sec
[30]
  GI50: 1250 nM
[31]
  growth at 1 µM: 54%
[32]
  growth at 10 µM: -29%
[33]
  growth at 1 µM: 71%
[34]
  growth at 0.01 µM: 79%
[35]
  growth at 0.1 µM: 109%
